Measurements reported in article PMC10246574 (International Journal of Nanomedicine, 2023).
Converted amounts (≈) assume the structure as drawn.

What was measured:
[1] = system: chorio-allantoic membrane of fertilized hen's eggs; assay: Hen's egg chorio-allantoic membrane; conditions: for irritation score (IS): 30 µL applied, observed 300 s; for irritation category: from IS
Outline: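 Fertilized hen's eggs (7–10 days) incubated at 37.5 ± 0.5 °C and 62.5 ± 7.5% humidity with rotation. Shell over the air cell opened, membrane moistened with saline and removed. 30 µL sample applied to the CAM. First hemorrhage, vascular lysis and coagulation timed over 300 s; IS = [(301−h)×5]/300 + [(301−l)×7]/300 + [(301−c)×9]/300. CAM also imaged at 0, 5 and 60 min. Controls: 1% w/v SLS and normal saline.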

[2] = Cytotoxicity by MTT assay in HaCaT cells; format: cell-based; conditions: human, HaCaT cells (immortalized epidermal keratinocytes)
Outline: (§1)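 Thawed cells grown in DMEM with 10% v/v fetal calf serum, 1 mM L-glutamine, penicillin and streptomycin at 37 °C, 5% CO2. Seeded at 3 × 10^5 (HaCaT) or 3.5 × 10^5 (Hs68) cells/well for 24 h. Treated with oil at 0–100 µg/mL for 48 h. MTT (5 mg/mL solution) added for 4 h; formazan dissolved in DMSO; A578 and A630.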

human skin = conditions: daily application under occlusive patch, human volunteers; cited from earlier work
[3] = Cytotoxicity by MTT assay in Hs68 cells; format: cell-based; conditions: human, Hs68 cells (foreskin fibroblasts)
Outline: as §1

rabbit skin = conditions: rabbits, ref Acid (1987) [48], cited from earlier work

Structure (SMILES)	irritation score (IS) [1]	irritation category [1]	IC20 at 48 h [2] [µg/mL]	viability at 48 h, 100 µg/mL [2] [%]	irritation of human skin (human skin)	IC20 at 48 h [3] [µg/mL]	viability at 48 h, 100 µg/mL [3] [%]	primary irritation index (PII) (rabbit skin; single insult occlusive patch test)	erythema (rabbit skin; oleic acid after 24 h, palmitic acid after 2–24 h)	irritation signs on CAM after 60 min of exposure ([1]; 60 min)
CCCCCCCCCCCCOS(=O)(=O)[O-].[Na+] [SLS, sodium lauryl sulphate]	12.5 ± 0.3	severe irritation								
CCCCC/C=C\C/C=C\CCCCCCCC(=O)O [linoleic acid]	0.0 ± 0.0	no irritant effect	100 (≈ 357 µM)	73.8 ± 5.8	found to produce irritation	> 100	> 90			
CCCCCCCC/C=C\CCCCCCCC(=O)O [oleic acid]	0.0 ± 0.0	no irritant effect	100 (≈ 354 µM)	82.2 ± 6.1	not found to be irritating	> 100	> 90	0.5	moderate erythema	
CCCCCCCCCCCCCCCC(=O)O [palmitic acid]	0.0 ± 0.0	no irritant effect	100 (≈ 390 µM)	75.9 ± 3.5	not found to be irritating	> 100	> 90			vascular lysis was detected
